Calls of active or inactive are those of the source. The rule behind the calls is not given here.

Broadly, the Ki is a measure of affinity in units of concentration, obtained from inhibition or displacement. One may read the EC50 as the concentration that produces a half-maximal response.

Data set [1] has as its target T1, Cathepsin B (Homo sapiens, UniProt P07858). In words: Inhibition of human cathepsin B.
A further data set addresses Rhodesain (Trypanosoma brucei rhodesiense, UniProt Q95PM0). In words: Inhibition of Trypanosoma brucei rhodesiense rhodesain expressed in Pichia pastoris using Cbz-Phe-Arg-AMC as substrate after 15 to 30 mins by fluorescence spectrophotometric analysis.
Data set [2] concerns the target T2, Procathepsin L (Homo sapiens, UniProt P07711). In words: Inhibition of human cathepsin L.
Target sequence in this assay (P07711 whole entry): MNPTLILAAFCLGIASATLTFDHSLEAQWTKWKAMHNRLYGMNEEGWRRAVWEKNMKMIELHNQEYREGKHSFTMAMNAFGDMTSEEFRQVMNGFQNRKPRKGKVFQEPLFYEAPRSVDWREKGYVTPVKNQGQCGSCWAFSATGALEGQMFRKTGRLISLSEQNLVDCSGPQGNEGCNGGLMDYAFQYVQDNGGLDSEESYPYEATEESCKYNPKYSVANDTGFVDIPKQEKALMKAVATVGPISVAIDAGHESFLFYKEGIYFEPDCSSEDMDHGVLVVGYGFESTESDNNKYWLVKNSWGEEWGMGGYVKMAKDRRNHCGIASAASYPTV
In data set [3] the test system is Trypanosoma brucei brucei. Description: Antitrypanosomal activity against Trypanosoma brucei brucei expressing BS449 after 48 hrs by ATPlite-luciferase reporter gene assay. It counts as functional.
The test system of data set [4] is Trypanosoma brucei brucei. In words: Antitrypanosomal activity against Trypanosoma brucei brucei expressing BS449 after 24 hrs by ATPlite-luciferase reporter gene assay. It counts as functional. In general terms: In ATP-based viability assays light output follows the ATP content of the culture.
For data set [5], the system named is Trypanosoma brucei brucei. In words: Antitrypanosomal activity against Trypanosoma brucei brucei expressing BS449 after 72 hrs by ATPlite-luciferase reporter gene assay. The format is functional.
The target of data set [6] is T2, Procathepsin L. In words: Reversible inhibition of human cathepsin L assessed as enzyme activity recovery at 0.1 to 5 times IC50 preincubated for 5 mins followed by substrate addition measured up to 1500 sec by dilution assay.
Target sequence in this assay (P07711 114-333 limits assumed): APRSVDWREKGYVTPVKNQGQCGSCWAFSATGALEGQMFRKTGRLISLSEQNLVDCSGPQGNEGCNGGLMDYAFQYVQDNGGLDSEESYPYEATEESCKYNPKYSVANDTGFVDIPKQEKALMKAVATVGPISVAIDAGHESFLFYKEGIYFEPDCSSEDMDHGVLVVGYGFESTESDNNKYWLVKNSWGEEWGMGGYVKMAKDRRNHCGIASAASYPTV
In a further data set the target is Cruzipain (Trypanosoma cruzi, UniProt P25779). In words: Inhibition of Trypanosoma cruzi cruzain.
The nature of data set [7]: Stability of the compound in HMI-9 medium after 24 hrs. The format is physicochemical.
In data set [8] the target is T1, Cathepsin B. Description: Reversible inhibition of human cathepsin B assessed as enzyme activity recovery at 0.1 to 5 times IC50 preincubated for 5 mins followed by substrate addition measured up to 1500 sec by dilution assay.
Data set [9] has as its target Rhodesain (Trypanosoma brucei rhodesiense) (UniProt Q95PM0). In words: Binding affinity to Trypanosoma brucei rhodesiense 15N-labeled rhodesain expressed in Pichia pastoris at 1:3 molar ratio of protein:inhibitor incubated for 22 mins by 1H[…]TROSY-HSQC spectra analysis. An outline of the steps: (§1)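 15N-labelled rhodesain was mixed with inhibitor at 1:1 mol/mol, incubated 15 min, and a 1H–15N TROSY-HSQC spectrum was recorded. Inhibitor in DMSO-d6 was then added to reach a 1:3 protein/inhibitor ratio, incubated a further 7 min, and the spectrum was re-recorded.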

Data set [10] has the same target. In words: Reversible inhibition of Trypanosoma brucei rhodesiense rhodesain assessed as enzyme activity recovery preincubated for 5 mins followed by substrate addition measured after 30 mins by dialysis assay relative to control. The arrangement: scale not given: the % may be the effect or the level left.
Data set [11] shares this target. Description: Binding affinity to Trypanosoma brucei rhodesiense 15N-labeled rhodesain expressed in Pichia pastoris at 1:1 molar ratio of protein:inhibitor incubated for 15 mins by 1H[…]TROSY-HSQC spectra analysis. An outline of the steps: as §1
Data set [12] has the same target. Description: Reversible inhibition of Trypanosoma brucei rhodesiense rhodesain assessed as enzyme activity recovery preincubated for 5 mins followed by substrate addition measured after 90 mins by dialysis assay relative to control. Details: scale not given: the % may be the effect or the level left.
Data set [13] has the same target. Description: Reversible inhibition of Trypanosoma brucei rhodesiense rhodesain assessed as enzyme activity recovery preincubated for 5 mins followed by substrate addition measured after 60 mins by dialysis assay relative to control. Details: scale not given: the % may be the effect or the level left.
Data set [14] has the same target. In words: Reversible inhibition of Trypanosoma brucei rhodesiense rhodesain assessed as enzyme activity recovery preincubated for 5 mins followed by substrate addition measured after 120 mins by dialysis assay relative to control. Details: scale not given: the % may be the effect or the level left.

Sequence of Cruzipain (P25779 whole entry): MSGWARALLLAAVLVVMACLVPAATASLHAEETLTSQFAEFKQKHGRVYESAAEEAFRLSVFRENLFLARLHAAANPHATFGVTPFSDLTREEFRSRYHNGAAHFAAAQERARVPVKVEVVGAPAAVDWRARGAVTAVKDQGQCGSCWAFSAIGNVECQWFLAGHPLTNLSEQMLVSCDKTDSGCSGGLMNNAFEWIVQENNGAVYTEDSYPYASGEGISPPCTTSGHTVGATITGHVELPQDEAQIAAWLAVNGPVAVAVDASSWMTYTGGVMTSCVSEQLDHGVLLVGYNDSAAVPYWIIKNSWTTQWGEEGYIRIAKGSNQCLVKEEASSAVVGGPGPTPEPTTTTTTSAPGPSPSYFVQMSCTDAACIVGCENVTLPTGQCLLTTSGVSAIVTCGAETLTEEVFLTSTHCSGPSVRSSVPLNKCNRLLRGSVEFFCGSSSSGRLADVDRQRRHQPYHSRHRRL
Sequence of Rhodesain (Q95PM0 whole entry): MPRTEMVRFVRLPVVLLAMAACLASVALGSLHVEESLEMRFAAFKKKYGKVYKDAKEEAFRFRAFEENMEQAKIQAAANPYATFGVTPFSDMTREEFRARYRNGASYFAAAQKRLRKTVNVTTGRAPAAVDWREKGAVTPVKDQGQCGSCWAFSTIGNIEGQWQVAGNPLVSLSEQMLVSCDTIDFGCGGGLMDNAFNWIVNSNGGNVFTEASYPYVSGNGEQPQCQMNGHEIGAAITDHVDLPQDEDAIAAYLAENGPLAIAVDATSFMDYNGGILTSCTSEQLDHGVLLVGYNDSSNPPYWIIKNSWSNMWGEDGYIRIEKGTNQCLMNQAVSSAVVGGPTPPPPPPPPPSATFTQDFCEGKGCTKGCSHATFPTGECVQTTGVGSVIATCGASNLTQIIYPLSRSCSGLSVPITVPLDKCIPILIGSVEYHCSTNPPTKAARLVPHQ
Sequence of Rhodesain (Trypanosoma brucei rhodesiense) (Q95PM0 1-450): as the sequence (Q95PM0 whole entry) above

For the molecule `C/C(=C\[C@H](C)NC(=O)[C@H](CC(C)C)NC(=O)OCc1ccccc1)[N+](=O)[O-]`, the Ki at Cathepsin B [1] was found to be 3.2 µM; at Rhodesain, 0.544 µM; on Procathepsin L [2], 2.02 µM.
Regarding `N=C(NCCCCCCNC(=N)NC(=N)Nc1ccc(Cl)cc1)NC(=N)Nc1ccc(Cl)cc1` [CHLORHEXIDINE], the results for the EC50 in data set [3], in [4] and in data set [5] were 0.41 µM, 0.43 µM and 0.43 µM, respectively.
For the molecule `CC(C)C[C@H](NC(=O)OCc1ccccc1)C(=O)N[C@H](/C=C/[N+](=O)[O-])Cc1ccccc1`, the Ki at Cathepsin B [1] came to 0.71 µM; on Rhodesain it was 0.018 µM; at Procathepsin L [2] it was 0.049 µM; on Cruzipain, 0.028 µM. Moreover, on Procathepsin L [6], the “reversible inhibition (enzyme activity recovery)” value (“reversible inhibition” for short) was “Active”.
Regarding `C[C@@H](/C=C/[N+](=O)[O-])NC(=O)[C@H](Cc1ccccc1)NC(=O)OCc1ccccc1`, the concentration for a half-maximal effect (EC50) in data set [3] worked out at 7.17 µM; in [4], 5.64 µM; in [5] it was 10.8 µM. Besides, the inhibitory constant (Ki) on Cathepsin B [1] stood at 0.008 µM; at Rhodesain, 0.00049 µM; at Procathepsin L [2] it was 0.011 µM; at Cruzipain, 0.00044 µM. On Procathepsin L [6], the “reversible inhibition” value was “Active”. For the same molecule, the Stability result in [7] was “Unstable”.
For `CC(C)C[C@H](NC(=O)OCc1ccccc1)C(=O)N[C@@H](C)/C=C/[N+](=O)[O-]`, the inhibition result at Cathepsin B [8] is “Active”. Besides, the inhibition constant Ki on Cathepsin B [1] was determined as 0.31 µM; at Rhodesain, 0.03 µM; on Procathepsin L [2], 0.2 µM; at Cruzipain, 0.13 µM.
As for `CC(C)C[C@@H](/C=C/[N+](=O)[O-])NC(=O)[C@H](Cc1ccccc1)NC(=O)OCc1ccccc1`, the result in data set [9] and in data set [11] was Active. Besides, the Activity turned out to be 16% in [10], 29% in data set [12], 24% in data set [13] and 47% in data set [14]. For the same molecule, the EC50 stood at 1.31 µM in data set [3], 0.99 µM in data set [4] and 2.06 µM in data set [5]. Further, the inhibition constant (Ki) is 0.068 µM on Cathepsin B [1], 0.0065 µM at Rhodesain, 0.03 µM on Procathepsin L [2] and 0.016 µM on Cruzipain. On Procathepsin L [6], the “reversible inhibition” value is “Active”. Further, the Stability result in data set [7] was “Unstable”.
As for `CN1CCN(C(=O)N[C@@H](Cc2ccccc2)C(=O)N[C@H](/C=C/S(=O)(=O)c2ccccc2)CCc2ccccc2)CC1`, the Activity is 0% in data set [10], 0% in [12], 2% in data set [13] and 3% in [14].
For the molecule `C/C(=C\[C@H](C)NC(=O)[C@H](Cc1ccccc1)NC(=O)OCc1ccccc1)[N+](=O)[O-]`, the values for the Ki at Cathepsin B [1], on Rhodesain and on Procathepsin L [2] were 6.3 µM, 0.05 µM and 0.28 µM, respectively.
Take `O=C(N[C@@H](Cc1ccccc1)C(=O)N[C@H](/C=C/[N+](=O)[O-])CCc1ccccc1)OCc1ccccc1`: the concentration giving a half-maximal response (EC50) in [3] came to 2.1 µM; in data set [4] it was 1.62 µM; in data set [5], 3.45 µM. For the same molecule, the Ki at Cathepsin B [1] is 0.034 µM; on Rhodesain, 0.0042 µM; at Procathepsin L [2], 0.0196 µM; at Cruzipain, 0.011 µM. Moreover, in data set [7], the Stability result is listed as “Unstable”.
`CC(C)C[C@@H](/C=C/[N+](=O)[O-])NC(=O)[C@H](CC(C)C)NC(=O)OCc1ccccc1`: the inhibition entry at Cathepsin B [8] is “Active”. Further, the Activity in data set [10] was 17%; in [12], 35%; in [13] it was 26%; in [14] it was 49%. Moreover, the Ki at Cathepsin B [1] was 0.21 µM; on Rhodesain, 0.0184 µM; at Procathepsin L [2], 0.046 µM; on Cruzipain it was 0.025 µM. In addition, the “reversible inhibition” value on Procathepsin L [6] is “Active”.
Turning to `CC(C)C[C@H](NC(=O)OCc1ccccc1)C(=O)N[C@H](/C=C/[N+](=O)[O-])CCc1ccccc1`, the Activity in data set [10] is 22%; in data set [12] it was 76%; in data set [13], 46%; in [14] it was 110%. Besides, the Ki is 0.072 µM at Cathepsin B [1], 0.014 µM at Rhodesain, 0.027 µM on Procathepsin L [2] and 0.017 µM on Cruzipain.
On to `O=C(N[C@@H](Cc1ccccc1)C(=O)N[C@H](/C=C/[N+](=O)[O-])Cc1ccccc1)OCc1ccccc1`, for which the inhibitory constant (Ki) on Cathepsin B [1] worked out at 0.31 µM; on Rhodesain it was 0.029 µM; on Procathepsin L [2] it was 0.11 µM; on Cruzipain, 0.13 µM.

Source of the values: ChEMBL document CHEMBL3864177, “Dipeptidyl Nitroalkenes as Potent Reversible Inhibitors of Cysteine Proteases Rhodesain and Cruzain” (ACS Med Chem Lett, 2016).
